CHRM5 agonist: human M5 muscarinic receptor agonists, primary screen, CHO-K1 cells, Fluo-8 calcium fluorescence. activation, % at 3 µM. actives 0.19% (n = 360,000). CHO-K1 hM5 cells; 0% DMSO wells, 100% maximal acetylcholine response. Muscarinic acetylcholine receptor M5 (Homo sapiens), P08912;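 active = activation above the run's mean over test compounds plus 3 SD, cut at about 23% in these data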;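 also: signal is peak over basal fluorescence ratio across the kinetic read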
M1 antag: human M1 muscarinic receptor antagonists, primary screen, CHO-K1 cells, Fluo-8 calcium fluorescence, 1536-well. actives 1.3% (n = 360,000). inhibition, % at 3 µM. CHO-K1 hM1, ACh EC80 antagonist. Muscarinic acetylcholine receptor M1 (Homo sapiens), P11229. AID 588852, 2011;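 active = percent inhibition above its own plate's cutoff, namely the mean of that plate's compound wells plus 3 SD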;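 also: peak over basal fluorescence ratio during 140 s after agonist addition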
Target sequence (P11229 whole entry, looked up): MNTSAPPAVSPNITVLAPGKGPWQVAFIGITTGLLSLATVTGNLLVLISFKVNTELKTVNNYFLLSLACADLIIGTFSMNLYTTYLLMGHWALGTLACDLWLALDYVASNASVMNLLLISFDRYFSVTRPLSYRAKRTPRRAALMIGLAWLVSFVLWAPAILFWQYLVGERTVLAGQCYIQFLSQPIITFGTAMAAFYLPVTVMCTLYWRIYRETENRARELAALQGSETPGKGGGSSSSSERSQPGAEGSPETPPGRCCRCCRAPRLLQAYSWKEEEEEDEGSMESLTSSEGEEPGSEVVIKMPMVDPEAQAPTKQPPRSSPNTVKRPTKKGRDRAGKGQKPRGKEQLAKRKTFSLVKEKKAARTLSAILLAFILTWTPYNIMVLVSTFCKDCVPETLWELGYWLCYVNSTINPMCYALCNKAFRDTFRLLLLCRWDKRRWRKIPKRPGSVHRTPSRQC
M1 ag: human M1 muscarinic receptor agonists, primary screen, Fluo-8 calcium fluorescence, CHO-K1 cells, HTS; Muscarinic acetylcholine receptor M1 (Homo sapiens), P11229; CHO-K1 hM1, agonist mode; 0% DMSO, 100% acetylcholine EC100; activation, % at 3 µM; actives 0.33% (n = 360,000);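 active = activation above the run's mean compound activation plus 3 SD, cut at about 16% in these data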;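 also: peak over basal fluorescence ratio within a 140 s kinetic read after compound addition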
M1 PAM: human M1 muscarinic receptor positive allosteric modulators, primary screen, CHO-K1 cells, Fluo-8 calcium fluorescence, 1536-well | CHO-K1 hM1, ACh EC20; 0% = ACh EC20, 100% = maximal ACh | activation, % at 3 µM | actives 0.088% (n = 360,000); in the data active = activation above about 19%, passing the limit was not always enough
CHRM5 PAM: human M5 muscarinic receptor positive allosteric modulators, primary screen, CHO-K1 cells, Fluo-8 calcium fluorescence; AID 624038, 2012; actives 0.3% (n = 360,000); activation, % at 3 µM; CHO-K1 hM5, ACh EC20 PAM; 0% = ACh EC20, 100% = ACh EC100;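 active = activation above the run cutoff, the mean activation of all test compounds plus 3 SD, cut at about 18% in these data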
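Measured by: Fluo-8 calcium fluorescence; material: human M5 receptor in CHO-K1 cells; schedule: Post-acetylcholine fluorescence recording 140 s; benchmarks: low control EC20 acetylcholine (0%), high control EC100 acetylcholine (100%); read-out: Max/basal fluorescence ratio as % of EC20–EC100 ACh window; compound: single dose, 3 µM nominal final test concentration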
CHRM5 antagonist: human M5 muscarinic receptor antagonists, primary screen, CHO cells, Fluo-8 calcium fluorescence. CHO-hM5 cells, ACh EC80. actives 0.59% (n = 360,000). inhibition, % at 3 µM. Muscarinic acetylcholine receptor M5 (Homo sapiens), P08912;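 active = inhibition above a per-plate cutoff, the mean of that plate's test compounds plus 3 SD, cut at about 27% in these data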
Large screens that a line does not name were inactive. Most compounds without a hit are left out; they make up all but 2.2% or so of the library.

CC1CN(CC(O)COC(c2ccc(Cl)cc2)c2ccc(Cl)cc2)CC(C)O1 (stereo unspecified)	none
COc1ccc(C(=O)NCc2nnc(SCC(=O)c3ccccc3)n2C)cc1OC	none
Cc1ccc(-c2cc[n+](Cc3ccccc3)cc2)cc1	none
CC(C)NS(=O)(=O)c1ccc(NC(=O)C(C)Oc2ccc(C(=O)c3ccccc3)cc2)cc1 (stereo unspecified)	CHRM5 agonist 64.7, M1 antag 66.5, M1 ag 57.2, CHRM5 antagonist 46.7
COc1ccc(-c2ccc(C(=O)NCc3ccncc3)c3occc23)c(C)c1	M1 antag 42, CHRM5 antagonist 32
COc1ccc(CCNC(=O)CN(c2cc([N+](=O)[O-])ccc2OC)S(C)(=O)=O)cc1OC	none
COc1cc(NC(=O)CN2C(=O)COc3ccc(S(=O)(=O)N4CCOCC4)cc32)cc(OC)c1	none
Cc1ccc(C(=O)N2CCN(Cc3ccccc3)CC2)cc1S(=O)(=O)N1CCOCC1	none
Cc1cc(C)n(CC(=O)N2c3ccccc3Sc3ccc(C(F)(F)F)cc32)n1	M1 antag 62.1
Cc1nnc(SCC(=O)NC(C)(C)C)n1NCc1cccc(Br)c1	none
C[N+]1(CCn2ccc3ccccc32)CCCCC1	M1 antag 42
O=C(Nc1ccccc1)NC1CCCCCCC1	none
C[C@@H]1Cn2cnc(C(=O)N[C@@H](Cc3c[nH]c4ccccc34)C(=O)OC(C)(C)C)c2C(=O)N1	none
CCn1c(O)c(/C=N/N=C/c2ccccc2)c2ccc(C3=NNC(=O)CC3)cc21	none
CCOC(=O)C1=C(C)NC(C)=C(C(=O)OCC)C1C(=O)OCC(=O)N(C)C1CCS(=O)(=O)C1 (stereo unspecified)	none
CCN1C(=O)[C@H]2[C@@H](c3ccc(C(F)(F)F)cc3)N[C@]3(CCCN(Cc4ccc(OC)cc4)C3=O)[C@H]2C1=O	none
O=C(O)CC(c1ccc(Cl)cc1)N1Cc2ccccc2C1=O (stereo unspecified)	none
Cc1cc2c3c([nH]c2cc1S(=O)(=O)NCc1ccc(CN2CCCCCC2)o1)CCCC3=O	M1 antag 85
Cc1nn(C(C)C)c(C)c1CN1CCCC(C(=O)c2cccc(OC(C)C)c2)C1 (stereo unspecified)	M1 antag 36.8
CC(=O)N1CCCc2cc(S(=O)(=O)N3CCCC(C(=O)N4CCN(c5ccccc5)CC4)C3)ccc21 (stereo unspecified)	none
COc1ccc2nc(SCC(=O)NC3(C#N)CCCCC3)[nH]c2c1	none
O=C(NC1CCCC1)c1cc(COc2ccc3ncccc3c2)on1	M1 antag 31
CC1=C(C(=O)N(C)C)CC(CC(=O)NCCCCc2ccccc2)C(=O)N1Cc1ccccc1 (stereo unspecified)	M1 ag 35
O=C(CS(=O)CC(=O)N(CC(=O)NC1CCCC1)C1CCCC1)Nc1ccc(F)cc1 (stereo unspecified)	M1 PAM 28
Cc1ccc(Cl)cc1NC(=O)CCC(=O)Nc1cc(Cl)ccc1C	CHRM5 PAM 24
COc1cccc(CN(C)C(=O)[C@@H](NC(=O)c2ccc(C)cc2)C(C)C)c1	none
O=C(Oc1ccc2cccc(OC(=O)N3CCOCC3)c2c1)N1CCOCC1	CHRM5 PAM 19
CN1CCN(C2CN(Cc3cn(Cc4cccc(C(F)(F)F)c4)nn3)S(=O)(=O)C2)CC1 (stereo unspecified)	none (no result: M1 antag, M1 ag, M1 PAM)
COc1cn(-c2ccccc2)nc1C(=O)NCc1ccccc1	M1 PAM 32.6
CC[C@H](C)[C@H]1CNC(=S)N1CC1CCN(CCCC2CCCC2)CC1	M1 antag 38
CCN=C(NCC)SC1CC(=O)N(c2cccc(OC)c2)C1=O (stereo unspecified)	M1 antag 32
CC(c1ccccc1)n1c(Br)nc2c1c(=O)[nH]c(=O)n2C (stereo unspecified)	none
O=C1NC(=Nc2ccccc2)SC1Cc1ccccc1 (stereo unspecified)	CHRM5 antagonist 27.0

High-throughput results (PubChem BioAssay)
